Data: ChEMBL document CHEMBL4513216, “Probing the Open Global Health Chemical Diversity Library for Multistage-Active Starting Points for Next-Generation Antimalarials” (ACS Infect Dis, 2020)

Experiment: Toxicity liver stage against HepG2, at 10uM
Assay type: cell-based
Set-up: test concentration 10 uM, cell line HepG2-A16-CD81EGFP
Details: human, HepG2-A16-CD81EGFP cells; read-out: INHIBITION
How it was run: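 Uninfected HepG2-A16-CD81EGFP cells, 3 × 10^3 per well, 1536-well, plated on prespotted compound at 10 μM final, parasite-free screening media added to match infected plates; puromycin 10 μM positive, DMSO 0.5% negative; run in parallel with 48 h PbLuc assay at 37 °C, 5% CO2; viability by CellTiter-Glo luminescence, normalized to controls.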
Nc1nccc(N[C@H]2CN(CC(=O)NC3CCCCC3)C[C@@H]2C2CC2)n1 gave a cytotoxicity at 10 µM of -0.208%.
In the case of COCCN1CCN(C(=O)NC2CC2)Cc2ccc(C)nc21, the cytotoxicity at 10 µM was 3.51%.
Work on Cc1n[nH]cc1CNC(=O)CCCc1cccs1 yielded a cytotoxicity at 10 µM of -52.3%.
Work on CC(C)CC(C)NCc1cccnc1N1CCOCC1 (stereo not drawn) yielded a cytotoxicity at 10 µM of -4.22%.
With O=S(=O)(C1CC1)N1CCC2(CC1)CN(Cc1ccccn1)CCO2 the cytotoxicity at 10 µM was -0.358%.
c1cc(CC2CCCNC2)nc(NCCc2cnccn2)c1 (stereo not drawn) gave a cytotoxicity at 10 µM of 3.64%.
Work on O=C(CCC1CCCN(C(=O)CCN2CCCCO2)C1)N1CCCC1 (stereo not drawn) yielded a cytotoxicity at 10 µM of 2.11%.
For c1cc(CNCC2CNc3ccnn3C2)cc(Cn2cccn2)c1 (stereo not drawn), the cytotoxicity at 10 µM was -19%.
Cc1nc(C)n(CC2CCCCN2c2ccnc(-c3ccccc3)n2)n1 (stereo not drawn) showed a cytotoxicity at 10 µM of -1.17%.
With O=C(NC1CC(=O)N(C2Cc3ccccc3C2)C1)c1cc[n+]([O-])cc1 (stereo not drawn) the cytotoxicity at 10 µM was -1.03%.
Work on CNC(=O)C(C)CN(C)C(=O)Nc1ccc(F)c(-n2cccc2)c1 (stereo not drawn) yielded a cytotoxicity at 10 µM of -2.07%.
For c1cncc(CN2CCCC3(COCCN(c4cnccn4)C3)C2)c1 (stereo not drawn), the cytotoxicity at 10 µM was -0.0653%.
Compound CC(C)CCNC(=O)c1sccc1N(C)S(=O)(=O)c1ccccc1 has a cytotoxicity at 10 µM of 9.33%.
CN(C)CCn1c([C@H]2CCCO2)cc2cccnc21 showed a cytotoxicity at 10 µM of 17.1%.
N#Cc1cccc(NC2CC(=O)N(CCc3ccc(F)cc3)C2)n1 (stereo not drawn) gave a cytotoxicity at 10 µM of -118%.
For CC(C)Cc1noc(CN(C)C2CCCC2)n1, the cytotoxicity at 10 µM was 0.274%.
Work on Cc1ccc(CNC2CCN(CCc3ccncc3)CC2)cc1C yielded a cytotoxicity at 10 µM of -8.92%.
For COc1ccc(C(=O)N(C)Cc2cc(C)on2)c(OC)c1, the cytotoxicity at 10 µM was -11.3%.
With CC(C)c1nc(CN(C)C2CCCN(c3cccnn3)C2)no1 (stereo not drawn) the cytotoxicity at 10 µM was -9.92%.
Work on CC(C)n1nnc2c(sc3nc(N4CCOCC4)c4c(c32)CCC4)c1=O yielded a cytotoxicity at 10 µM of 3.26%.
For NCC1CN(Cc2cn(CCC(N)=O)c3ccccc23)CCO1 (stereo not drawn), the cytotoxicity at 10 µM was 4.01%.
Cn1cc(C2CCCN2Cc2csc(Cc3ccccc3)n2)cn1 (stereo not drawn) gave a cytotoxicity at 10 µM of -1.19%.
Work on CO[C@H]1CCN(c2ccc(C)nn2)[C@H]1Cc1cnn(C)c1 yielded a cytotoxicity at 10 µM of -12.7%.
Work on Cc1cnc(CN2CCCC(c3cc(C(F)(F)F)[nH]n3)C2)cn1 (stereo not drawn) yielded a cytotoxicity at 10 µM of -0.168%.
Work on COc1ccc(OC)c(Sc2ncccc2C(=O)NCCSC)c1 yielded a cytotoxicity at 10 µM of 20.7%.
CC(C)c1nnc(NC(=O)N2CCN(C)CC2c2ccccc2)s1 (stereo not drawn) gave a cytotoxicity at 10 µM of -11.6%.
Compound CN(C)Cc1cc(-c2nccn2CCc2cccnc2)ccc1O has a cytotoxicity at 10 µM of -42.9%.
COCCN(Cc1ccoc1)S(=O)(=O)c1cccc(C(F)(F)F)c1 showed a cytotoxicity at 10 µM of 3.17%.
O=C(Nc1ccccc1F)NC1(CO)CCOCC1 gave a cytotoxicity at 10 µM of -46.4%.
Compound COc1cc(N2C[C@H]3CCC[C@@H](CN(C)C4CC4)[C@H]3C2)ncn1 has a cytotoxicity at 10 µM of -73%.
Work on CSCC(C)N(C)S(=O)(=O)c1ccc(Cl)cc1C#N (stereo not drawn) yielded a cytotoxicity at 10 µM of -41.5%.
With O=S(=O)(C1CC1)N1CCC2(CN(c3ncccn3)C2)C1 the cytotoxicity at 10 µM was -98.4%.
For COc1ccc(F)cc1C(=O)Nc1nnc(C)s1, the cytotoxicity at 10 µM was 11.1%.
Compound Cc1cc(=O)n2nc(Oc3cc(Cl)cc(Cl)c3)sc2n1 has a cytotoxicity at 10 µM of 16.8%.
Compound CN(C)C(=O)CN1CCC2(CCN(S(C)(=O)=O)CC2)C1=O has a cytotoxicity at 10 µM of 2.2%.
In the case of CC(C)c1nnc2n1CCN(Cc1cc(Cl)c3c(c1)OCCO3)C2, the cytotoxicity at 10 µM was 0.549%.
With N#CCCN(CCC#N)Cc1ccc(Br)c2cccnc12 the cytotoxicity at 10 µM was 1.73%.
With O=C(Cn1nc2ccccc2n1)N1CCCC(O)(CO)C1 (stereo not drawn) the cytotoxicity at 10 µM was -6.66%.
For COCc1ccccc1C(=O)OCc1noc(C)n1, the cytotoxicity at 10 µM was 7.01%.
Cn1cc(C(=O)N2CC[C@@H]3[C@@H]2CCN3c2ccccn2)cn1 showed a cytotoxicity at 10 µM of -0.0807%.
Compound O=C1COC2(CCN(Cc3cccnc3)CC2)CN1 has a cytotoxicity at 10 µM of 2.78%.
With CCOc1ccc(NC2CCN(C3CC3)C2=O)cn1 (stereo not drawn) the cytotoxicity at 10 µM was -0.387%.
With Cc1ccc(CNC(=O)Nc2nnc(C(C)C)s2)n1C the cytotoxicity at 10 µM was -10%.
In the case of N#CCc1ccc(OCC(=O)NS(=O)(=O)c2cccs2)cc1, the cytotoxicity at 10 µM was 13.6%.
Fc1cccc(-c2nnn3c2COCC(CNCc2nccs2)C3)c1 (stereo not drawn) showed a cytotoxicity at 10 µM of -112%.
Compound Cc1ccc(-c2nc(CN3CCOC(Cn4cncn4)C3)cs2)o1 (stereo not drawn) has a cytotoxicity at 10 µM of 4.5%.
With O=S1(=O)CCC(n2nc(COc3ccccc3)nc2-c2cnccn2)C1 (stereo not drawn) the cytotoxicity at 10 µM was -4.64%.
For CCn1cc(S(=O)(=O)N2CCC(C)CC2)c(C)n1, the cytotoxicity at 10 µM was 8.44%.
Work on CC1CCc2sc(C(=O)Nc3cnn(C)c3)cc2C1 (stereo not drawn) yielded a cytotoxicity at 10 µM of 9.48%.
For C[S+]([O-])CCNCc1ccc(OCc2cscn2)cc1 (stereo not drawn), the cytotoxicity at 10 µM was -138%.
Cc1nn(C)c2c(NCCCn3cccn3)ncnc12 gave a cytotoxicity at 10 µM of -0.472%.
In the case of CC(NCCn1cccn1)c1ccccc1F (stereo not drawn), the cytotoxicity at 10 µM was -3.21%.
Compound Cc1ccc(C2(O)CCN(C(=O)c3ccc(S(N)(=O)=O)cc3)CC2)nc1 has a cytotoxicity at 10 µM of -2.13%.
For CCNC(=O)N1CCC(=Cc2ccccc2)CC1, the cytotoxicity at 10 µM was 3.87%.
For O=S1(=O)NCC2(CCN(Cc3ccc(Cl)s3)C2)Oc2ncccc21 (stereo not drawn), the cytotoxicity at 10 µM was 4.65%.
Compound O=C(c1ccc(O)cc1)N1C[C@@H]2CCN(c3cccnc3)C[C@@H]2C1 has a cytotoxicity at 10 µM of -50.9%.
For COC(=O)[C@H](CCSC)NC(=O)Cn1ccc2c(Cl)cccc21, the cytotoxicity at 10 µM was 2.17%.
CN1CCOC(CNC(=O)CCc2cc(F)ccc2F)C1 (stereo not drawn) gave a cytotoxicity at 10 µM of 2.32%.
Cc1cccc2nc(CSCC(=O)Nc3nnc(C(C)C)s3)cc(=O)n12 gave a cytotoxicity at 10 µM of -3.95%.
Cc1ccc(CSc2nc(N)cc(NCCC(N)=O)n2)cc1 gave a cytotoxicity at 10 µM of 0.375%.
COc1ccc(CN(Cc2cc(C)no2)C2CC2)cc1 showed a cytotoxicity at 10 µM of -3.71%.
Compound Cc1nnc(N2C[C@H](OCC3CCCC3)[C@H]3OCCC[C@H]32)s1 has a cytotoxicity at 10 µM of 5.16%.
Work on Cc1occc1C(=O)N1CCCN(Cc2ncc(Cl)n2C)CC1 yielded a cytotoxicity at 10 µM of -1.25%.
Work on Cc1ncsc1C(=O)NCc1cc2n(n1)CCN(C(=O)N(C)C)C2 yielded a cytotoxicity at 10 µM of -5.62%.
Compound N#Cc1cccc(S(=O)(=O)NC2CCN(Cc3ccccc3)C2=O)c1 (stereo not drawn) has a cytotoxicity at 10 µM of -7.18%.
For c1ccc(N2CCC(OCC3CCCCO3)CC2)nc1 (stereo not drawn), the cytotoxicity at 10 µM was -1.03%.
In the case of CO[C@H]1CN(C(=O)c2cc3ccccc3[nH]2)CC[C@H]1N, the cytotoxicity at 10 µM was 11%.
COCc1n[nH]/c(=N\C(=O)c2c3c(nc4onc(C)c24)CCC3)s1 showed a cytotoxicity at 10 µM of -4.41%.
COCCNC(=O)CCC1CCN(Cc2cccc(SC)c2)CC1 gave a cytotoxicity at 10 µM of 14.6%.
Work on CN(C)CCO[C@@H]1CC[C@H]2[C@H]1OCCN2C(=O)c1ccnnc1 yielded a cytotoxicity at 10 µM of -2.1%.
CNc1nc2c(s1)C(c1ccccc1F)CC(=O)N2 (stereo not drawn) showed a cytotoxicity at 10 µM of 4.43%.
For CC(=O)N1CCN(C(=O)c2ccc(-c3cccc(C)c3)[nH]c2=O)CC1, the cytotoxicity at 10 µM was 3.64%.
In the case of O=C1CCCN1C1CCCN(CCn2cc(Cl)cn2)C1 (stereo not drawn), the cytotoxicity at 10 µM was -0.626%.
With CN(C)Cc1nc(C(C)(C)NC(=O)c2ccnn2C)no1 the cytotoxicity at 10 µM was 0.966%.
O=C(CCn1cccn1)NCCOc1cccc(Cl)c1 gave a cytotoxicity at 10 µM of -2.48%.
Compound O=S(=O)(Cc1ccccc1)NCc1ccnc(O)c1 has a cytotoxicity at 10 µM of -1.2%.
With CC(=O)N1CCN(C(=O)NCc2ccccc2Cn2ccnc2)CC1 the cytotoxicity at 10 µM was 0.243%.
In the case of O[C@H]1CN(Cc2cccc(C(F)(F)F)c2)CC[C@@]12CCCO2, the cytotoxicity at 10 µM was -19.6%.
With COc1coc(CN2CCCC(CCc3c(F)cccc3F)C2)cc1=O (stereo not drawn) the cytotoxicity at 10 µM was 1.18%.
In the case of CN(Cc1nnc(C2CC2)n1C)S(=O)(=O)Cc1ccccc1F, the cytotoxicity at 10 µM was 16.8%.
For Cn1cc(C2SCC(=O)Nc3c2c(=O)[nH]n3C2CCOCC2)cn1 (stereo not drawn), the cytotoxicity at 10 µM was -0.348%.
Cc1ncnc(NC(CC(C)(C)C)c2cccnc2)c1C (stereo not drawn) gave a cytotoxicity at 10 µM of 1.65%.
For CN(C)C(=O)COC[C@@]12CCC[C@@H]1CN(C1CCCC1)C2, the cytotoxicity at 10 µM was -13.2%.
